Compound activity (PubChem BioAssay)
ZTA DNA inh: counter-screen for EBNA-1 inhibitors: inhibitors of Epstein-Barr virus ZTA; inhibition, % at 11 µM; 320,000 tested, 0.15% active; ZTA-DNA binding, fluorescence polarization; in the data active = inhibition above about 33%
Target sequence (P03206 whole entry, looked up): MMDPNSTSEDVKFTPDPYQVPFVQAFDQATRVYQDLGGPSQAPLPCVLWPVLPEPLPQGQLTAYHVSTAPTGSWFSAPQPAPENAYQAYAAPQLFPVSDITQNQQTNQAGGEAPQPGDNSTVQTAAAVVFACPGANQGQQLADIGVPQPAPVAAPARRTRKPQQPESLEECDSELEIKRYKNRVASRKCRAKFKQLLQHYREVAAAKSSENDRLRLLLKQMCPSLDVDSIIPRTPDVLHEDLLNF
NS3 helicase inh: inhibitors of HCV NS3 helicase, primary screen, biochemical, Cy5 molecular beacon fluorescence. Hepatitis C virus NS3 helicase. NS3 helicase DNA unwinding. inhibition, % at 10.9 µM. 290,000 tested, 0.56% active;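 active = inhibition above the mean of all tested compounds plus 3 SD, set per campaign, cut at about 35% in these data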
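Measured by: Cy5 fluorescence, 0 and 60 min reads / Assay system: NS3 helicase fragment of HCV / Control set: low DMSO, high thioflavine S at 110 µM / Times: 1 h reaction at 25 °C, ATP-initiated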
core dimer inh: inhibitors of HCV core protein dimerization, primary screen, biochemical, TR-FRET, high-throughput | TR-FRET GST/Flag-core106 dimerization, 1536-well | inhibition, % at 5 µM | 300,000 tested, 0.33% active | AID 1899, 2009;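 active = inhibition above the mean of all tested compounds plus 3 SD, set per screening campaign, cut at about 45% in these data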
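test system = GST/Flag-tagged HCV core106 proteins | probe or stimulus = Eu donor and XL665 acceptor anti-tag antibodies | times = compound-protein-antibody incubation 4 h at 22.5 °C | signal = TR-FRET, excitation 340 nm, emission 617 and 671 nm | measure = percent inhibition of core106 dimerization signal | controls = wells lacking GST-core106 and wells with excess unlabelled core106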
EBNA-1 inhibitor: EBNA-1 DNA-binding inhibitors, primary screen, biochemical, fluorescence polarization | AID 1950, 2009 | 300,000 tested, 0.34% active | inhibition, % at 14.8 µM; in the data active = inhibition above about 28%
Large screens that a line does not name were inactive. Only some compounds are listed: those with a hit (about 1.2% of all), similar ones and a draw of the others.

NS(=O)(=O)c1ccc(N/C=C\C(=O)c2ccc(F)cc2)cc1	none
Cc1ccc(C2C(C#N)=C(N)SC(N)=C2C#N)cc1	none (no result: ZTA DNA inh, core dimer inh, EBNA-1 inhibitor)
CC1=CC(=O)c2c(O)ccc(O)c2C1=O	ZTA DNA inh 36, core dimer inh 70, EBNA-1 inhibitor 42
CC(=O)c1ccc(NC(=O)COC(=O)c2c3c(nc4ccccc24)/C(=C\c2cccs2)CCC3)cc1	EBNA-1 inhibitor 44
CCC(C)Sc1nc2c(c(=O)[nH]1)C(c1cccs1)C1=C(CCCC1=O)N2 (stereo not drawn)	core dimer inh 56.5
CCN1/C(=C/C=C/c2oc3ccc4ccccc4c3[n+]2CC)Oc2ccc3ccccc3c21	EBNA-1 inhibitor 28.7
Cn1nnnc1Sc1ncnc2scc(-c3ccccc3)c12	core dimer inh 65
O=C(CSc1nccc(=O)[nH]1)NC1CCCC1	none
Cc1sc(NC(=O)Cn2[nH]c(=O)c3ccccc3c2=O)nc1-c1ccccc1	core dimer inh 49
C=CCNC(=O)NC(=O)CSc1nnc(C(F)(F)F)n1C	none
CC(C)(C)N1C(=O)c2ccc(C(=O)Nc3ccc(O)cc3)cc2C1=O	none
C/C(=N\Nc1nc(-c2cc(C)ccc2C)cs1)c1cc2c(ccc3ccccc32)oc1=O	core dimer inh 60.8
O=C(c1ccco1)N(CCC(c1ccccc1)c1ccco1)Cc1ccco1 (stereo not drawn)	core dimer inh 52.1
Cc1ccc2c(CC(=O)OCc3cc(=O)n4c(n3)sc3ccccc34)coc2c1	core dimer inh 90
Cc1ccsc1C=Nc1ccc(O)cc1	ZTA DNA inh 37.6
CN(C)c1ccc(CNC(=O)CCS(=O)(=O)c2ccc3c(c2)n(C)c(=O)c(=O)n3C)cc1	none
O=S1(=O)c2ccccc2N=NN1Cc1ccc(Cl)cc1	core dimer inh 47
C#CCOCCOCCOCCNc1nc(N2CCN(C(=O)CCCCCCCCCCNC(=O)[C@H](CCCN=C(N)N)n3cc(C[C@@H](C)CC)nn3)CC2)nc(N2CCN(C(=O)CCCCCCCCCCNC(=O)[C@@H]([C@H](C)CC)n3cc(CCCCCN)nn3)CC2)n1	ZTA DNA inh 161 (no result: NS3 helicase inh)
CC(/C=C1\SC(=O)N(CC(=O)Nc2cccc(O)c2)C1=O)=C\c1ccccc1	none
CCN1CCN(C(=O)CN(CC)S(=O)(=O)c2ccc3ccccc3c2)CC1	none
Cc1ccc(S(=O)(=O)Nc2cc3c(C(=O)Nc4ccccc4)c(C)oc3c3ccccc23)cc1	core dimer inh 50.1
Cc1sc2ncnc(N3CCC(C(=O)Nc4ccc(Br)cc4Br)CC3)c2c1C	none (no result: NS3 helicase inh)
Cc1sc2ncnc(SCC(=O)NC(=O)NCc3ccco3)c2c1C	core dimer inh 50.3
Nc1cc(C(=O)O)c(N)c2c1C(=O)c1ccccc1C2=O	ZTA DNA inh active, EBNA-1 inhibitor 146
NS(=O)(=O)c1cnccc1Oc1cccc(Cl)c1	none (no result: NS3 helicase inh)
COc1cccc(OCc2cc(/C=N/NC(=O)c3ccn[nH]3)ccc2OC)c1	core dimer inh 48
CCCCCOc1ccc(C(O)C(CN2CCOCC2)c2ccccc2)cc1 (stereo not drawn)	none (no result: ZTA DNA inh, core dimer inh, EBNA-1 inhibitor)
CCCn1c(NCc2ccco2)nc2ccccc21	none
CCOc1ccc(C(=O)CC(=O)C(=O)NCCc2ccc(OC)c(OC)c2)cc1	none
CCOc1ccc(S(=O)(=O)N(CC(=O)N/N=C/c2ccc(-c3ccc([N+](=O)[O-])cc3)o2)c2ccccc2)cc1	core dimer inh 75
CC(/C=C1\SC(=S)N(CC(=O)N2CCN(c3ccccc3)CC2)C1=O)=C\c1ccccc1	core dimer inh 50
COc1ccccc1N1C(=O)CC(Nc2ccc(N3CCOCC3)cc2)C1=O (stereo not drawn)	none
Cc1ccc(-c2csc(C3=C(O)CN(NC(=O)c4ccc([N+](=O)[O-])cc4)C3=N)n2)cc1	core dimer inh 48.1
N=C1C(c2nc(-c3ccc(Br)cc3)cs2)=C(O)CN1NC(=O)c1ccc([N+](=O)[O-])cc1	core dimer inh 52.8
CCC1CCCCN1c1ccc([N+](=O)[O-])cc1/C=N/NC(=O)Cn1c2ccccc2c(=O)c2ccccc21 (stereo not drawn)	core dimer inh 47
CCOC(=O)C1(Cc2cccc(Cl)c2)CCCN(C(=O)c2ccco2)C1 (stereo not drawn)	none
CC(C)c1cc(Nc2cccc(O)c2)cc(C(C)C)c1O	core dimer inh 53
COc1cc2c(cc1OC)C(COc1cc(C)cc(C)c1)N(C(C)=O)CC2 (stereo not drawn)	none
Cc1ccc(-n2nnnc2SCC(=O)Nc2ccc3c(c2)OCCO3)cc1C	none
CC(=O)Nc1ccc(N/C=C/C(=O)c2ccco2)cc1	none
